Reference: ChEMBL document CHEMBL1671631, “Staphylococcus aureus PBP4 is essential for beta-lactam resistance in community-acquired methicillin-resistant strains” (2008)
Converted amounts (≈) assume the structure as drawn.

Assays:
[1] = Antimicrobial activity against hospital-acquired pbp4-deficient Staphylococcus aureus Mu50 serotype USA100 by microdilution method; assay type: functional, Staphylococcus aureus subsp. aureus Mu50
In short: (§1)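 Broth microdilution MIC per CLSI guidelines, inoculum 5 x 10^5 CFU/ml, confirmed by plating serial dilutions. Run in triplicate; three independent clones per mutant. Reported as the median of at least three independent experiments. MBC: clear wells plated onto drug-free tryptic soy agar, 37°C, 24 and 48 h. pEPSA5-carrying strains tested with and without xylose, no chloramphenicol.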

Staphylococcus aureus [2] = experiment: Antimicrobial activity against community-acquired pbp3/4-deficient Staphylococcus aureus MW2 ex serotype USA400 by microdilution method; assay type: functional; in short: as §1
Staphylococcus aureus [3] = experiment: Antimicrobial activity against hospital-acquired pbp3-deficient Staphylococcus aureus COL serotype USA500 by microdilution method; assay type: functional; in short: as §1
Staphylococcus aureus [4] = experiment: Antimicrobial activity against community-acquired pbp4-deficient Staphylococcus aureus MW2 serotype USA400 by microdilution method; assay type: functional; in short: as §1
Staphylococcus aureus [5] = experiment: Antimicrobial activity against community-acquired pbp4-deficient Staphylococcus aureus USA300 by microdilution method; assay type: functional; in short: as §1
Staphylococcus aureus [6] = experiment: Antimicrobial activity against hospital-acquired pbp4-deficient Staphylococcus aureus COL serotype USA500 by microdilution method; assay type: functional; in short: as §1
[7] = Antimicrobial activity against hospital-acquired pbp4-deficient Staphylococcus aureus N315 serotype USA100 by microdilution method; assay type: functional, Staphylococcus aureus subsp. aureus N315
In short: (§2)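 Broth microdilution MIC per CLSI guidelines, inoculum 5 x 10^5 CFU/ml, confirmed by plating serial dilutions. Run in triplicate; three independent clones per mutant. Reported as the median of at least three independent experiments.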

Staphylococcus aureus [8] = experiment: Antimicrobial activity against wild type community-acquired methicillin-resistant Staphylococcus aureus USA300 by microdilution method; assay type: functional; in short: as §1
Staphylococcus aureus [9] = experiment: Antimicrobial activity against community-acquired pbp4::pbp4-deficient Staphylococcus aureus MW2 serotype USA400 by microdilution method; assay type: functional; in short: as §1
Staphylococcus aureus [10] = experiment: Antimicrobial activity against community-acquired pbp3-deficient Staphylococcus aureus MW2 ex serotype USA400 by microdilution method; assay type: functional; in short: as §2
Staphylococcus aureus [11] = experiment: Antimicrobial activity against hospital-acquired pbp3/4-deficient Staphylococcus aureus COL serotype USA500 by microdilution method; assay type: functional; in short: as §1
[12] = Antimicrobial activity against wild type hospital-acquired methicillin-resistant Staphylococcus aureus N315 serotype USA100 by microdilution method; assay type: functional, Staphylococcus aureus subsp. aureus N315; in short: as §1
Staphylococcus aureus [13] = experiment: Antimicrobial activity against wild type community-acquired methicillin-resistant Staphylococcus aureus MW2 serotype USA400 by microdilution method; assay type: functional; in short: as §1
Staphylococcus aureus [14] = experiment: Antimicrobial activity against wild type hospital-acquired methicillin-resistant Staphylococcus aureus COL serotype USA500 by microdilution method; assay type: functional; in short: as §1
Staphylococcus aureus [15] = experiment: Antimicrobial activity against community-acquired pbp4::pbp4-deficient Staphylococcus aureus USA300 by microdilution method; assay type: functional; in short: as §1
Staphylococcus aureus [16] = experiment: Antimicrobial activity against wild type community-acquired methicillin-resistant Staphylococcus aureus MW2 ex serotype USA400 by microdilution method; assay type: functional; in short: as §2
Staphylococcus aureus [17] = experiment: Antimicrobial activity against community-acquired pbp4-deficient Staphylococcus aureus MW2 serotype USA400 by microdilution method relative to wild type; assay type: functional
In short: (§3)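 Broth microdilution MIC per CLSI, inoculum 5 x 10^5 CFU/ml, inoculum confirmed by plating serial dilutions. Three independent clones tested per mutant, each in triplicate. Reported value is the median of at least three independent experiments. MBC obtained by plating clear wells onto drug-free tryptic soy agar, incubated 37°C for 24 and 48 h.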

Staphylococcus aureus [18] = experiment: Antimicrobial activity against community-acquired pbp3-deficient Staphylococcus aureus MW2 serotype USA400 by microdilution method; assay type: functional; in short: as §1
Staphylococcus aureus [19] = experiment: Antimicrobial activity against community-acquired pbp4-deficient Staphylococcus aureus USA300 by microdilution method relative to wild type; assay type: functional; in short: as §3
Staphylococcus aureus [20] = experiment: Antimicrobial activity against community-acquired pbp4-deficient Staphylococcus aureus MW2 ex serotype USA400 by microdilution method; assay type: functional; in short: as §1
[21] = Antimicrobial activity against wild type hospital-acquired methicillin-resistant vancomycin-intermediate Staphylococcus aureus Mu50 serotype USA100 by microdilution method; assay type: functional, Staphylococcus aureus subsp. aureus Mu50; in short: as §1
Staphylococcus aureus [22] = experiment: Antimicrobial activity against community-acquired pbp3/4-deficient Staphylococcus aureus MW2 serotype USA400 by microdilution method; assay type: functional; in short: as §1
Staphylococcus aureus [23] = experiment: Antimicrobial activity against wild type hospital-acquired methicillin-resistant Staphylococcus aureus 252 after 48 hrs by microdilution method; assay type: functional; conditions: Staphylococcus aureus, 252, 48 h
Staphylococcus aureus [24] = experiment: Antimicrobial activity against wild type community-acquired methicillin-resistant Staphylococcus aureus MW2 (USA400) after 48 hrs by microdilution method; assay type: functional
Staphylococcus aureus [25] = experiment: Antimicrobial activity against wild type community-acquired methicillin-resistant Staphylococcus aureus USA300 after 48 hrs by microdilution method; assay type: functional; conditions: USA300, 48 h
Staphylococcus aureus [26] = experiment: Antimicrobial activity against wild type hospital-acquired methicillin-resistant vancomycin-intermediate Staphylococcus aureus Mu50 after 48 hrs by microdilution method; assay type: functional; conditions: Mu50, 48 h
Staphylococcus aureus [27] = experiment: Antimicrobial activity against wild type hospital-acquired methicillin-resistant Staphylococcus aureus COL after 48 hrs by microdilution method; assay type: functional

SMILES | MIC [1] [µg/mL] | MIC (Staphylococcus aureus [2]) [µg/mL] | MIC (Staphylococcus aureus [3]) [µg/mL] | MIC (Staphylococcus aureus [4]) [µg/mL] | MIC (Staphylococcus aureus [5]) [µg/mL] | MIC (Staphylococcus aureus [6]) [µg/mL] | MIC [7] [µg/mL] | MIC (Staphylococcus aureus [8]) [µg/mL] | MIC (Staphylococcus aureus [9]) [µg/mL] | MIC (Staphylococcus aureus [10]) [µg/mL] | MIC (Staphylococcus aureus [11]) [µg/mL] | MIC [12] [µg/mL] | MIC (Staphylococcus aureus [13]) [µg/mL] | MIC (Staphylococcus aureus [14]) [µg/mL] | MIC (Staphylococcus aureus [15]) [µg/mL] | MIC (Staphylococcus aureus [16]) [µg/mL] | MIC (Staphylococcus aureus [18]) [µg/mL] | MIC (Staphylococcus aureus [20]) [µg/mL] | MIC [21] [µg/mL] | MIC (Staphylococcus aureus [22]) [µg/mL] | other results
CCOc1ccc2ccccc2c1C(=O)N[C@@H]1C(=O)N2[C@@H]1SC(C)(C)[C@@H]2C(=O)O [NAFCILLIN] | 256 (≈ 618 µM) | 1 (≈ 2.41 µM) | 64 (≈ 154 µM) | 1 (≈ 2.41 µM) | 1 (≈ 2.41 µM) | 64 (≈ 154 µM) | 64 (≈ 154 µM) | 16 (≈ 38.6 µM) | 16 (≈ 38.6 µM) | 16 (≈ 38.6 µM) | 64 (≈ 154 µM) | 64 (≈ 154 µM) | 16 (≈ 38.6 µM) | 64 (≈ 154 µM) | 16 (≈ 38.6 µM) | 16 (≈ 38.6 µM) | 16 (≈ 38.6 µM) | 1 (≈ 2.41 µM) | 256 (≈ 618 µM) | 1 (≈ 2.41 µM) | fold change (FC) (Staphylococcus aureus [17]): 16; fold change (FC) (Staphylococcus aureus [19]): 16
CO[C@@]1(NC(=O)Cc2cccs2)C(=O)N2C(C(=O)O)=C(COC(N)=O)CS[C@@H]21 [CEFOXITIN] | 256 (≈ 599 µM) | 32 (≈ 74.9 µM) | 128 (≈ 299 µM) | 64 (≈ 150 µM) | 64 (≈ 150 µM) | 128 (≈ 299 µM) | 64 (≈ 150 µM) | 64 (≈ 150 µM) | 64 (≈ 150 µM) | 32 (≈ 74.9 µM) | 128 (≈ 299 µM) | 64 (≈ 150 µM) | 64 (≈ 150 µM) | 128 (≈ 299 µM) | 64 (≈ 150 µM) | 16 (≈ 37.4 µM) | 64 (≈ 150 µM) | 16 (≈ 37.4 µM) | 256 (≈ 599 µM) | 64 (≈ 150 µM) | MBC (Staphylococcus aureus [23]): > 256 µg/mL; MBC (Staphylococcus aureus [24]): > 256 µg/mL; MBC (Staphylococcus aureus [25]): > 256 µg/mL; MBC (Staphylococcus aureus [26]): > 256 µg/mL; MBC (Staphylococcus aureus [27]): > 256 µg/mL
Cc1onc(-c2ccccc2)c1C(=O)N[C@@H]1C(=O)N2[C@@H]1SC(C)(C)[C@@H]2C(=O)O [OXACILLIN] | 256 (≈ 638 µM) | 1 (≈ 2.49 µM) | 256 (≈ 638 µM) | 4 (≈ 9.96 µM) | 4 (≈ 9.96 µM) | 256 (≈ 638 µM) | – | 64 (≈ 159 µM) | 64 (≈ 159 µM) | – | 256 (≈ 638 µM) | 256 (≈ 638 µM) | – | 64 (≈ 159 µM) | 64 (≈ 159 µM) | – | 64 (≈ 159 µM) | 2 (≈ 4.98 µM) | 256 (≈ 638 µM) | 4 (≈ 9.96 µM) | MBC (Staphylococcus aureus [23]): > 256 µg/mL; MBC (Staphylococcus aureus [24]): 256 µg/mL (≈ 638 µM); MBC (Staphylococcus aureus [25]): 256 µg/mL (≈ 638 µM); MBC (Staphylococcus aureus [26]): > 256 µg/mL; fold change (FC) (Staphylococcus aureus [19]): 16; MBC (Staphylococcus aureus [27]): > 256 µg/mL
